Bioassay records as filed in PubChem.
E-selectin induc: E-selectin induction in HUVECs, primary screen, imaging, HUVEC, immunofluorescence imaging, single point; P16581; activation, % at 7.58 µM; actives 0.37% (n = 260,000); normalized: neutral wells 0, TNF-alpha wells 100;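 active means mean E-selectin-positive cell signal at least 10% of the positive control, reached in at least 60% of replicates, without over 20% cell loss; inconclusive means no rule given, readout overlaps actives, possibly toxicity-flagged; inactive means the rest, including those meeting only one limit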
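Read-out basis: % PE-positive cells; Test system: HUVEC primary endothelial cells; Technique: immunofluorescence imaging; Dosing: single-point compound dose.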
ERAP1 inh: human ERAP1 aminopeptidase inhibitors, primary screen, biochemical, single point, plate reader. AID 652197, 2013. recombinant ERAP1, Leu-AMC fluorescence, 60 min. inhibition, % at 10.7 µM. actives 0.15% (n = 340,000). Endoplasmic reticulum aminopeptidase 1 (Homo sapiens), Q9NZ08;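 active means mean replicate inhibition of at least 30%, or all replicates individually reaching that 30% level; inactive means mean below 30% and not every replicate reaching it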;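 further: 0% = neutral control wells and 100% = L-leucinethiol positive control wells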
FGF22 binding: binders of human FGF22 protein, primary screen, FGF22 synaptogenesis inhibitor project, biophysical, thermal shift, single point | actives 1.5% (n = 340,000) | recombinant FGF22 thermal shift, SYPRO orange fluorescence; percent of sucrose octasulfate shift, DMSO zero | AID 651658, 2012 | Fibroblast growth factor 22 (Homo sapiens), Q9HCT0 | activity (Tm shift, normalised), % at 9.99 µM;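 active means mean Tm shift, scaled 0 neutral to 100 positive control, at about 1.3% or above, every replicate too, limit read from the data; inconclusive means no clear call, values can overlap the other calls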
Target sequence (Q9HCT0 whole entry, looked up): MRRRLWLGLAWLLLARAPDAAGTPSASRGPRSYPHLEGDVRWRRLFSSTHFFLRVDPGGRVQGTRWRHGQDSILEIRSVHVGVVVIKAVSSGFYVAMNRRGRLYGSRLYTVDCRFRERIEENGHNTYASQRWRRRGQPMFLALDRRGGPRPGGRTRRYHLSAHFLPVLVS
DENV2 CPE: inhibitors of DENV2 cytopathic effect, primary screen, cell-based, plate reader, single concentration; DENV2-infected cells, cytopathic effect rescue; CPE inhibition, % at 9.99 µM; actives 1.7% (n = 350,000); in the data active means CPE inhibition above about 20%, passing the limit was not always enough; inconclusive means no clear call, values can overlap the other calls; tested in BHK-21 cells;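 further: 0% = median of neutral control wells and 100% = median of positive control wells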
CFTR F508del cor: F508del CFTR correction, initial screen, CFBE line, single point. activity (quench increase), % at 7.58 µM. CFBE cells, YFP halide quenching; stimulated with forskolin plus potentiator P3; % fluorescence drop versus neutral controls. actives 0.36% (n = 350,000). AID 720511, 2013;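 active means mean added fluorescence quench of at least 8% versus neutral control, with both replicates also reaching 8%; inconclusive means only one of the mean or replicate conditions met; inactive means mean below 8% and not both replicates reaching 8%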;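 further: cells transiently co-express mutant CFTR-F508del with the halide-sensitive YFP; corrector assay measuring rescue of mutant channel to the surface after 24 h compound exposure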
* = called active by the depositor. Hits are enriched below; roughly 3.7% of the tested compounds scored in any of these assays.

`COc1ccc(NC(=O)N(C)C[C@H]2Oc3ccc(NC(=O)Cc4ccccc4)cc3C(=O)N([C@H](C)CO)C[C@H]2C)cc1` gave E-selectin induc 0.0 and CFTR F508del cor -0.4.
For CCOc1ccc(Oc2nc(NCC(C)C)nc(OC)n2)nn1 the results were E-selectin induc 0.3, ERAP1 inh 1.9, FGF22 binding 0.0, DENV2 CPE 35.6* and CFTR F508del cor 3.2.
O=C(Nc1nc(-c2ccc(-c3ccccc3)cc2)cs1)c1cc([N+](=O)[O-])ccc1N1CCOCC1 was read as ERAP1 inh 5.0, FGF22 binding 43.4*, DENV2 CPE 7.4 and CFTR F508del cor 0.1.
`COC(=O)C1=C(C)N(Cc2cccc(C(F)(F)F)c2)C(=NCc2ccc(C(F)(F)F)cc2)NC1c1cccc(F)c1` (stereo unspecified) gave E-selectin induc 1.6, ERAP1 inh -1.4, FGF22 binding 41.1, DENV2 CPE -1.2 and CFTR F508del cor 2.8.
C[C@H](CO)N1C[C@H](C)[C@H](CN(C)S(=O)(=O)c2cccs2)Oc2ncccc2C1=O was read as E-selectin induc 0.1, ERAP1 inh 3.3, FGF22 binding 0.5, DENV2 CPE 37.2* and CFTR F508del cor 0.4.
C[C@@H]1CN([C@@H](C)CO)C(=O)c2cc(NS(C)(=O)=O)ccc2O[C@@H](C)CCCCO[C@H]1CN(C)C(=O)Nc1ccc(C(F)(F)F)cc1 was read as E-selectin induc 1.3, ERAP1 inh 0.9, DENV2 CPE 1.5 and CFTR F508del cor 1.8.
CCOc1ccccc1NC(=O)c1cc(C(=O)c2cc(Br)ccc2O)coc1=N was read as ERAP1 inh 2.3, FGF22 binding 44.6*, DENV2 CPE 3.5 and CFTR F508del cor -3.2.
For O=C(O)c1ccccc1-c1ccccc1C(=O)Nc1ccc2c(c1)oc(=O)c1ccccc12 the results were E-selectin induc 0.0, ERAP1 inh 0.4, DENV2 CPE 9.2 and CFTR F508del cor -6.2.
Cc1noc(C)c1S(=O)(=O)N(C)C[C@@H]1Oc2ccc(NC(=O)Nc3ccc(F)cc3)cc2CC(=O)N([C@@H](C)CO)C[C@@H]1C was read as E-selectin induc 50.6*, ERAP1 inh 4.5, FGF22 binding -0.7, DENV2 CPE -8.2 and CFTR F508del cor 1.5.
Screening COc1ccc(NC(=O)COC(=O)C2=COCCO2)cc1OC returned E-selectin induc 1.2, ERAP1 inh 1.2, FGF22 binding 43.7*, DENV2 CPE 2.1 and CFTR F508del cor 0.7.
`CC(C)NC(=O)N(C)C[C@@H]1OCCCC[C@H](C)Oc2ccc(NC(=O)c3ccncc3)cc2C(=O)N([C@H](C)CO)C[C@@H]1C` gave E-selectin induc 0.1, ERAP1 inh 0.6, FGF22 binding 0.2, DENV2 CPE 4.8 and CFTR F508del cor -3.2.
For COCCNC(=O)c1c(N)[nH]c(C(=O)c2ccc(Br)cc2)c1-c1ccc(Br)cc1 the results were E-selectin induc -0.4, ERAP1 inh -3.8, FGF22 binding 0.0, DENV2 CPE 33.7* and CFTR F508del cor -1.1.
`O=C(COc1ccc2c(-c3ccccc3)cc(=O)oc2c1)NC1CCS(=O)(=O)C1` (stereo unspecified) gave ERAP1 inh -1.7, FGF22 binding 0.1, DENV2 CPE 143.0* and CFTR F508del cor -1.1.
Screening Nc1nc(Cl)nc2c1ncn2C1CC(O)C(CO)O1 (stereo unspecified) returned E-selectin induc 2.5, ERAP1 inh -0.7, FGF22 binding 0.0, DENV2 CPE 7.5 and CFTR F508del cor 14.1*.
C[C@@H]1CN([C@@H](C)CO)S(=O)(=O)c2ccc(-c3ccccc3F)cc2O[C@H]1CN(C)C was read as E-selectin induc 0.0, ERAP1 inh -7.1, FGF22 binding -0.2, DENV2 CPE 4.7 and CFTR F508del cor -0.7.
`O=C(C[C@H]1CC[C@H](NC(=O)Cc2cccnc2)[C@H](CO)O1)Nc1ccccc1` gave E-selectin induc -0.3, ERAP1 inh 0.0, DENV2 CPE 3.7 and CFTR F508del cor 2.5.
For Cc1ccc(S(=O)(=O)N2C[C@H](O)COC[C@@H]3O[C@H](CC(=O)NCc4ccc(Cl)c(Cl)c4)CC[C@H]32)cc1 the results were E-selectin induc 0.2, ERAP1 inh 0.4, FGF22 binding -0.3, DENV2 CPE -11.2 and CFTR F508del cor -1.7.
Screening C[C@@H]1CN([C@@H](C)CO)C(=O)Cc2cc(NC(=O)c3ccncc3)ccc2O[C@H]1CN(C)C(=O)Nc1ccccc1 returned E-selectin induc 2.9, ERAP1 inh -1.5, FGF22 binding 0.2, DENV2 CPE 1.6 and CFTR F508del cor -0.2.
`O=c1c2c3c(sc2nc(NCCO)n1-c1ccccc1)CCCC3` gave ERAP1 inh -0.8, FGF22 binding 0.2 and DENV2 CPE 7.1.
For Cc1ccc(C(=O)NC(=S)N(C)C2CCCCC2)cc1Br the results were E-selectin induc -0.7, ERAP1 inh -3.5, FGF22 binding 0.0, DENV2 CPE 2.6 and CFTR F508del cor 1.5.
Cc1ccc(S(=O)(=O)CCC(=O)NCc2ccccc2)cc1 was read as ERAP1 inh -0.1, FGF22 binding 0.0 and DENV2 CPE 22.3*.
For O=C(O)C1Cn2c(nc3c(c2=O)C2(CCCC2)Cc2ccccc2-3)S1 (stereo unspecified) the results were ERAP1 inh 10.1, FGF22 binding 43.4*, DENV2 CPE -4.9 and CFTR F508del cor 1.9.
Screening CC(C)NC(=O)Nc1ccc2c(c1)C(=O)N([C@H](C)CO)C[C@@H](C)[C@@H](CN(C)C(=O)Nc1ccc3c(c1)OCO3)O2 returned E-selectin induc -0.3, ERAP1 inh 4.7, FGF22 binding 0.5, DENV2 CPE 24.9* and CFTR F508del cor -0.2.
Screening C[C@H](CO)N1C[C@H](C)[C@H](CN(C)S(=O)(=O)c2ccc(F)cc2)OCCCC[C@H](C)Oc2ccc(NS(=O)(=O)c3ccccc3)cc2C1=O returned E-selectin induc 0.1, ERAP1 inh 3.1, FGF22 binding -0.4, DENV2 CPE 2.1 and CFTR F508del cor 3.7.
COc1ccc2c3c(n(C)c2c1)[C@H](CO)N(C(=O)c1cccnc1)CC31CN(S(C)(=O)=O)C1 was read as E-selectin induc 0.1, ERAP1 inh -5.3, FGF22 binding -0.1, DENV2 CPE -4.6 and CFTR F508del cor -2.8.
CC(C)COCC(O)CCC(=O)NNC(=S)Nc1ccccc1 (stereo unspecified) was read as ERAP1 inh 0.6, FGF22 binding -0.1, DENV2 CPE 94.0* and CFTR F508del cor -1.1.
`C[C@@H]1CN([C@@H](C)CO)C(=O)c2cc(NC(=O)NC3CCCCC3)ccc2O[C@@H](C)CCCCO[C@H]1CN(C)Cc1ccc2c(c1)OCO2` gave E-selectin induc -0.1, ERAP1 inh -0.9, FGF22 binding -0.3, DENV2 CPE 45.0* and CFTR F508del cor -4.1.
